ChEMBL document CHEMBL3745707 (Bioorg Med Chem, 2016)
Values belong to the molecule of their own block, whether it stands above or below them. Active and inactive are the calls of the source. The calls are words filed in the database; no cut-off is given here.

Key:
[1] = biological target: T1, Serine/threonine-protein kinase PLK2 (Homo sapiens, UniProt Q9NYY3)
Target sequence in this assay (Q9NYY3 whole entry, looked up): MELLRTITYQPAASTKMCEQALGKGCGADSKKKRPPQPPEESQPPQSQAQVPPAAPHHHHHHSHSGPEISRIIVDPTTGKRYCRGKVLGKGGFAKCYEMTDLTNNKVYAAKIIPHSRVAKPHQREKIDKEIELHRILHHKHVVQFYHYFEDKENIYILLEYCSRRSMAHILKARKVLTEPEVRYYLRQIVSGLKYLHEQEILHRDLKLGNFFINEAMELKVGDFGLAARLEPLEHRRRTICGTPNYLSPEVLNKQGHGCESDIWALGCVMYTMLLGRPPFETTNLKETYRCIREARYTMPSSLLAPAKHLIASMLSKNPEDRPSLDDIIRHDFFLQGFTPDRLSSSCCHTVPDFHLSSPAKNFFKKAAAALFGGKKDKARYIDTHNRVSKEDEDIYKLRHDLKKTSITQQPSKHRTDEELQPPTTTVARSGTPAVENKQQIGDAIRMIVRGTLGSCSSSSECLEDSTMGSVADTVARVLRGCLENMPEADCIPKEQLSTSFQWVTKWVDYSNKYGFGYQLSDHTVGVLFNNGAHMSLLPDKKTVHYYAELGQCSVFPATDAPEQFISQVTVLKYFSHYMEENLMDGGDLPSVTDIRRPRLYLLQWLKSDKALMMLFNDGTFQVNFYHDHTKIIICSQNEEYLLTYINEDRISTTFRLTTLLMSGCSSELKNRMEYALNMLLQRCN

K562 = test: cells; assay type: functional, cell-based; details: Homo sapiens, K562, 72 h
cells [2] = assay type: functional, cell-based; details: Homo sapiens, DU-145, 72 h
[3] = biological target: T1, Serine/threonine-protein kinase PLK2; test: Inhibition of human recombinant PLK2 using recombinant dephosphorylated bovine alpha- casein as substrate after 30 mins by scintillation counting analysis in presence of gamma-32P-ATP
Target sequence in this assay (Q9NYY3 whole entry): as the sequence (Q9NYY3 whole entry, looked up) above

cells [4] = assay type: functional; details: Homo sapiens, BT-474, 72 h
cells [5] = assay type: functional; details: Homo sapiens, Granta-519, 72 h
HeLa = test: cells; assay type: functional; details: Homo sapiens, 72 h
cells [6] = assay type: functional; details: Homo sapiens, MIA PaCa-2, 72 h
U2OS [7] = test: cells; assay type: functional; details: Homo sapiens, 72 h
Raji = test: cells; assay type: functional; details: Homo sapiens, 72 h
cells [8] = assay type: functional; details: Homo sapiens, COLO 205, 72 h
NCI-H1975 = test: cells; assay type: functional; details: Homo sapiens, NCI-H1975, 72 h
Tubulin (Bos taurus) [9] = biological target: T2, Tubulin (Bos taurus) (UniProt Q6B856+Q862L2+Q862F3); test: Inhibition of bovine MAP rich tubulin polymerization at 10 uM measured every 2 mins for 30 mins by UV-visible spectrophotometric analysis; assay type: protein assay
Summary of the method: (§1)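 MAP-rich bovine tubulin at 1.5 mg/mL in 80 mM PIPES pH 6.9, 1 mM GTP, 0.5 mM EGTA, 2 mM MgCl₂. Briefly preincubated with agent or DMSO, then polymerized at 37 °C in a spectrophotometer. Absorbance recorded every 2 min for 30 min; n = 3.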

cells [10] = assay type: functional; details: Homo sapiens, SK-OV-3, 72 h
U2OS [11] = test: Induction of apoptosis in human U2OS cells assessed as increase in caspase 3/7 activity after 24 hrs by caspase Glo assay; assay type: functional, cell-based
Summary of the method: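 U2OS cells (DMEM, 10% FBS, 37 °C, 5% CO₂) plated at 1–3 × 10⁴ cells/well, left overnight, then exposed 24 h to increasing concentrations, with DMSO control. Caspase 3/7 activity read by Caspase-Glo luminescence; viability measured in parallel with Cell Titer Blue fluorescence.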

SK-MEL-28 = test: cells; assay type: functional; details: Homo sapiens, SK-MEL-28, 72 h
A549 = test: cells; assay type: functional; details: Homo sapiens, A549, 72 h
MCF7 = test: cells; assay type: functional; details: Homo sapiens, MCF7, 72 h
cells [12] = assay type: functional, U-87MG ATCC; details: Homo sapiens, U-87 MG, 72 h
Tubulin (Bos taurus) [13] = biological target: T2, Tubulin (Bos taurus); test: Inhibition of bovine MAP rich tubulin polymerization at 1 uM measured every 2 mins for 30 mins by UV-visible spectrophotometric analysis; assay type: protein assay
Summary of the method: as §1

Mus musculus = test: Toxicity in NCR nu/nu mouse xenografted with human MDA-MB-231 cells assessed as change in body weight at 75 mg/kg, ip administered alternative day; assay type: organism-based; details: in vivo
[14] = biological target: Glycogen synthase kinase-3 alpha (Homo sapiens, UniProt P49840); test: Inhibition of human GSK3alpha using [YRRAAVPPSPSLSRHSSPHQ(pS)EDEEE] as substrate
[15] = biological target: Testis-specific serine/threonine-protein kinase 3 (Homo sapiens, UniProt Q96PN8); test: Inhibition of human TSSK3 using [KKKVSRSGLYRSPSMPENLNRPR] as substrate
[16] = biological target: Serine/threonine-protein kinase Nek1 (Homo sapiens, UniProt Q96PY6); test: Inhibition of human NEK1 using MBP as substrate
[17] = biological target: Serine/threonine-protein kinase Nek2 (Homo sapiens, UniProt P51955); test: Inhibition of human NEK2 using MBP as substrate
[18] = biological target: T1, Serine/threonine-protein kinase PLK2; test: Inhibition of human PLK2 using casein as substrate
Target sequence in this assay (Q9NYY3 whole entry): as the sequence (Q9NYY3 whole entry, looked up) above

[19] = biological target: TRAF2 and NCK-interacting protein kinase (Homo sapiens, UniProt Q9UKE5); test: Inhibition of human TNIK using [RLGRDKYKTLRQIRQ] as substrate
[20] = biological target: High affinity nerve growth factor receptor (Homo sapiens, UniProt P04629); test: Inhibition of human TRKA using poly[Glu:Tyr] (4:1) as substrate
[21] = biological target: Ribosomal protein S6 kinase alpha-1 (Homo sapiens, UniProt Q15418); test: Inhibition of human RSK1 using [KKLNRTLSVA] as substrate
Ephrin type-A receptor 6 = Ephrin type-A receptor 6 (Homo sapiens, UniProt Q9UF33); test: Inhibition of human EPHA6 using poly[Glu:Tyr] (4:1) as substrate
[22] = biological target: Mitogen-activated protein kinase 14 (Homo sapiens, UniProt Q16539); test: Inhibition of human P38alpha using MBP as substrate
[23] = biological target: Receptor-type tyrosine-protein kinase FLT3 (Homo sapiens, UniProt P36888); test: Inhibition of human FLT3 using [EAIYAAPFAKKK] as substrate
[24] = biological target: Serine/threonine-protein kinase Nek5 (Homo sapiens, UniProt Q6P3R8); test: Inhibition of human NEK5 using MBP as substrate
[25] = biological target: Fibroblast growth factor receptor 3 (Homo sapiens, UniProt P22607); test: Inhibition of human FGFR3 using poly[Glu:Tyr] (4:1) as substrate
[26] = biological target: Serine/threonine-protein kinase Nek9 (Homo sapiens, UniProt Q8TD19); test: Inhibition of human NEK9 using MBP as substrate
[27] = biological target: Serine/threonine-protein kinase PLK1 (Homo sapiens) (UniProt P53350)
[28] = biological target: Cyclin-Y/Cyclin-dependent kinase 16 (Homo sapiens, UniProt Q00536); test: Inhibition of human CDK16/cyclin Y using RP protein as substrate; assay type: protein-complex assay
[29] = biological target: Fibroblast growth factor receptor 1 (Homo sapiens, UniProt P11362); test: Inhibition of human FGFR1 using [KKKSPGEYVNIEFG] as substrate
Chain of Fibroblast growth factor receptor 1 (P11362 whole entry): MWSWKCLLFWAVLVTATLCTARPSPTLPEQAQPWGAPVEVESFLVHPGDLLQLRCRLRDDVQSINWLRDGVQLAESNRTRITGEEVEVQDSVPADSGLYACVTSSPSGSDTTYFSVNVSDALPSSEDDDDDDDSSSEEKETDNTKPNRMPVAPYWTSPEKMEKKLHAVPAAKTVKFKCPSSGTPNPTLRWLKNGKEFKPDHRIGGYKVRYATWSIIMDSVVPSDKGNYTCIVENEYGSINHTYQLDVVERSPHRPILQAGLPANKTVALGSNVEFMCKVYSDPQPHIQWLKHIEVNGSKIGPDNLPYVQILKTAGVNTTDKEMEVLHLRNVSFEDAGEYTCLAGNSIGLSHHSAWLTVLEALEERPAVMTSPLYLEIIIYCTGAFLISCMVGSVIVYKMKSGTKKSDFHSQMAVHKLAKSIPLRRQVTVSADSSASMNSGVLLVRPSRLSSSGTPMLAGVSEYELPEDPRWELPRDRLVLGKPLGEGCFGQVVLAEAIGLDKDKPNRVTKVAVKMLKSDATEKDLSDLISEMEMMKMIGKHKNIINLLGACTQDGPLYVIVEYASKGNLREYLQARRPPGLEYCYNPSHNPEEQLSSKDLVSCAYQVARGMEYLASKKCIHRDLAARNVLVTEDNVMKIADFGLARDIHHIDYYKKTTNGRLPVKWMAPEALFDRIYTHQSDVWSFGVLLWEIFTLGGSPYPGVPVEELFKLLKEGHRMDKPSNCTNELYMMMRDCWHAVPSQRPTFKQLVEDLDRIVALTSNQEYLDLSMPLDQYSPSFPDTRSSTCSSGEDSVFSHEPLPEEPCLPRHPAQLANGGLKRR

Chain of Serine/threonine-protein kinase Nek5 (Q6P3R8 whole entry): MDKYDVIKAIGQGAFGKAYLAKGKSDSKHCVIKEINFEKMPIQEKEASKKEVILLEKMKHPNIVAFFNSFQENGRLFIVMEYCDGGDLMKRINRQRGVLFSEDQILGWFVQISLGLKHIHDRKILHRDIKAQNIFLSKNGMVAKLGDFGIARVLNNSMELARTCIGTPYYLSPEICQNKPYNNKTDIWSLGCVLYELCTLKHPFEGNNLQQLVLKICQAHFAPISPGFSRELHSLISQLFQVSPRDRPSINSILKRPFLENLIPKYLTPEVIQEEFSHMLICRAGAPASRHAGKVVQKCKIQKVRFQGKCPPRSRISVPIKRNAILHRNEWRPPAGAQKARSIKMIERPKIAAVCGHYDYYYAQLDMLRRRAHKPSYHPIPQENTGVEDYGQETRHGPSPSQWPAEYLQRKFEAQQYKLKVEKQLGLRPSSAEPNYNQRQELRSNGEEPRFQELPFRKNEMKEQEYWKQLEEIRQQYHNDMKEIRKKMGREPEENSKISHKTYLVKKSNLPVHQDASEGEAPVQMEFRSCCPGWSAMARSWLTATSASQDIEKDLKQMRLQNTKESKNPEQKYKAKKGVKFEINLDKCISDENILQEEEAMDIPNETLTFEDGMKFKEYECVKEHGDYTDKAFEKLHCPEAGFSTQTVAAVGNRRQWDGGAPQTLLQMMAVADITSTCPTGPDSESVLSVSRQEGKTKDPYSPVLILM
Chain of Serine/threonine-protein kinase Nek9 (Q8TD19 whole entry): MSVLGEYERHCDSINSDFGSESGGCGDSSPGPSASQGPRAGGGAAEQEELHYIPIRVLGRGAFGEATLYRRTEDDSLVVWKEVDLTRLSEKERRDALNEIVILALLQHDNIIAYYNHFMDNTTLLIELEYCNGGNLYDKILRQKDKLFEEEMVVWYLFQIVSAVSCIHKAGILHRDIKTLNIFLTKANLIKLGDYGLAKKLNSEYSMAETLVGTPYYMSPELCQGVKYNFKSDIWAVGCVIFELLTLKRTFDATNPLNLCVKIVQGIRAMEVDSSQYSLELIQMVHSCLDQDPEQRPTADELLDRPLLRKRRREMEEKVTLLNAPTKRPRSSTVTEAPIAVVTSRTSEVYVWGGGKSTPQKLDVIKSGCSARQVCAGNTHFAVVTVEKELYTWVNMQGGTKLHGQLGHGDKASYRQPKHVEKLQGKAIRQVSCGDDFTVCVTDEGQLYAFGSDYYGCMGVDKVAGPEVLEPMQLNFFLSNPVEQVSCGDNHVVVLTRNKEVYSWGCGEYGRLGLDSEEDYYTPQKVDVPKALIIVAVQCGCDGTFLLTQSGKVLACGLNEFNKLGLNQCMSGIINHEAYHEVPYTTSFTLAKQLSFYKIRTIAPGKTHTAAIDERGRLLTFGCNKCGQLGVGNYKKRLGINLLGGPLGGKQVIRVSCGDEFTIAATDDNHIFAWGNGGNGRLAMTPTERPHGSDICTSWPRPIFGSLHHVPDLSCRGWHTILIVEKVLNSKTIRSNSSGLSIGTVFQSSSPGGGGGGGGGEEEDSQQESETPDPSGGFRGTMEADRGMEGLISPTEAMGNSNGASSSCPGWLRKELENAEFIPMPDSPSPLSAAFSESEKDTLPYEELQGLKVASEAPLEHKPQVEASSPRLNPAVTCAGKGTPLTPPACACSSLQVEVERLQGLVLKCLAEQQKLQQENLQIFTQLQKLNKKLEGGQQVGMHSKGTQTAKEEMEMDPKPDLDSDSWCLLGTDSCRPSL
Chain of Receptor-type tyrosine-protein kinase FLT3 (P36888 whole entry): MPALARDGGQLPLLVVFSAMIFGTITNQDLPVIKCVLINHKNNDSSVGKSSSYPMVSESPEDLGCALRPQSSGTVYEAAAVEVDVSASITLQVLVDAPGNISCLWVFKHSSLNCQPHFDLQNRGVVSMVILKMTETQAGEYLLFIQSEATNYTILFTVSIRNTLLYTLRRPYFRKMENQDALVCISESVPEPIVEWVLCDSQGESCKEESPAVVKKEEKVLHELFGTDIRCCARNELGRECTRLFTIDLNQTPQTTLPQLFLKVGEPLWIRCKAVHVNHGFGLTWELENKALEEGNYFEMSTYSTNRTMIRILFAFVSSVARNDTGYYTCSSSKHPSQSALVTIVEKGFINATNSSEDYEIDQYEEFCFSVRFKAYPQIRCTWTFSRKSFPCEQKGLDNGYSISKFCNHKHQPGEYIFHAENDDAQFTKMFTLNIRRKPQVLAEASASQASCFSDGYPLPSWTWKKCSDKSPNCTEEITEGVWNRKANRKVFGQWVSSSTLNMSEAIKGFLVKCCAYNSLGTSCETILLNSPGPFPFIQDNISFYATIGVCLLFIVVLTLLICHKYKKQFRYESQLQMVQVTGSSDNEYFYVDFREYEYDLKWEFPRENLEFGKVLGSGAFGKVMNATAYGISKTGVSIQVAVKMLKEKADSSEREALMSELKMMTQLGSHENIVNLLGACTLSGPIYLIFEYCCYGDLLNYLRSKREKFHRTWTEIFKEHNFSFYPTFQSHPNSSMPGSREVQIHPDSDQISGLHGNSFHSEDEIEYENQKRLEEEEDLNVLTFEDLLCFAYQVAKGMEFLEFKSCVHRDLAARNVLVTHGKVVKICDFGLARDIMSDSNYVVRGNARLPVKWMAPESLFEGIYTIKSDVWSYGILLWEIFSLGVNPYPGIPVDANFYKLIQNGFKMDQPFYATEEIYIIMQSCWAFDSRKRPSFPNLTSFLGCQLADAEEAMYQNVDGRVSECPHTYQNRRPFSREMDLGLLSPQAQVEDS
Chain of Serine/threonine-protein kinase PLK1 (Homo sapiens) (P53350 whole entry): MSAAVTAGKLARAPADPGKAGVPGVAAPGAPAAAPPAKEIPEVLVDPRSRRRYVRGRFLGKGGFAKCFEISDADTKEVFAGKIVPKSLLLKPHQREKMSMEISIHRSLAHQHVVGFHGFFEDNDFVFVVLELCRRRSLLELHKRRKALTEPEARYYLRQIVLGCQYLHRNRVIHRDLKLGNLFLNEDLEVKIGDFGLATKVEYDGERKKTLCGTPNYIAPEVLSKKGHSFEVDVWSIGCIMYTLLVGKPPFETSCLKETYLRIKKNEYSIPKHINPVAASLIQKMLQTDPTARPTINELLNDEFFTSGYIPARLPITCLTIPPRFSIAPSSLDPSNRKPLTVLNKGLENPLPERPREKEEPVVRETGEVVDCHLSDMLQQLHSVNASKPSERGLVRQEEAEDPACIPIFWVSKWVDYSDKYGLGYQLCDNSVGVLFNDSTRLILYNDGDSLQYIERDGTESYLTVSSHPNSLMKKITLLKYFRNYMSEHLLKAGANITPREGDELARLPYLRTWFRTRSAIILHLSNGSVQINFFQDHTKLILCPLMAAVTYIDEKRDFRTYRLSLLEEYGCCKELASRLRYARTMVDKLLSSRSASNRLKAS

ΔTm [1]: 12.3 °C
SMILES: CC[C@@H]1C(=O)N(C)c2cnc(Nc3ccc(C(=O)NC4CCN(C)CC4)cc3OC)nc2N1C1CCCC1

IC50 (K562): 300 nM
IC50 (cells [2]): 500 nM
IC50 [3]: 350 nM
SMILES: COc1ccc(S(=O)(=O)c2cc3cnc(Nc4ccc5[nH]ccc5c4)nc3n(C)c2=O)cc1

inhibition (Tubulin (Bos taurus) [13]): Active
SMILES: CC[C@]1(O)C[C@H]2CN(CCc3c([nH]c4ccccc34)[C@@](C(=O)OC)(c3cc4c(cc3OC)N(C=O)[C@H]3[C@@](O)(C(=O)OC)[C@H](OC(C)=O)[C@]5(CC)C=CCN6CC[C@]43[C@@H]65)C2)C1

GI50 (HeLa): 500 nM
GI50 (U2OS [7]): 350 nM
GI50 (Raji): 400 nM
GI50 (NCI-H1975): 750 nM
IC50 (K562): 600 nM
inhibition (Tubulin (Bos taurus) [9]): Active
IC50 (cells [2]): 150 nM
GI50 (SK-MEL-28): 500 nM
GI50 (A549): 2500 nM
GI50 (MCF7): 500 nM
SMILES: Cn1c(=O)c(S(=O)(=O)c2ccc(OC(=O)CCCCC3SCC4NC(=O)NC43)cc2)cc2cnc(Nc3ccc4[nH]ccc4c3)nc21 (stereo unspecified)
GI50 (cells [4]): 250 nM
GI50 (cells [5]): 500 nM
GI50 (cells [6]): 100 nM
GI50 (cells [8]): 500 nM
GI50 (cells [10]): 400 nM
GI50 (cells [12]): 1000 nM

IC50 (K562): 5000 nM
IC50 (cells [2]): 5000 nM
SMILES: Cn1c(=O)c(C(=O)Nc2ccc(F)cc2F)cc2cnc(Nc3ccc4[nH]ccc4c3)nc21

IC50 (K562): 10000 nM
IC50 (cells [2]): 10000 nM
SMILES: Cc1ccc(S(=O)(=O)c2cc3cnc(Nc4cccc5cccnc45)nc3n(C)c2=O)cc1

IC50 (K562): 15000 nM
IC50 (cells [2]): 25000 nM
SMILES: Cc1ccc(S(=O)(=O)c2cc3cnc(Nc4cnc5[nH]ccc5c4)nc3n(C)c2=O)cc1

The next lines start with the molecule.

SMILES: Cn1c(=O)c(S(=O)(=O)c2ccc(F)cc2)cc2cnc(Nc3ccc4[nH]ccc4c3)nc21
GI50 (cells [4]): 200 nM
GI50 (cells [5]): 60 nM
GI50 (HeLa): 75 nM
GI50 (cells [6]): 75 nM
GI50 (U2OS [7]): 55 nM
GI50 (Raji): 100 nM
GI50 (cells [8]): 200 nM
GI50 (NCI-H1975): 100 nM
IC50 (K562): 200 nM
inhibition (Tubulin (Bos taurus) [9]): Active
GI50 (cells [10]): 200 nM
IC50 (cells [2]): 300 nM
Activity (U2OS [11]): Dose-dependent effect
GI50 (SK-MEL-28): 300 nM
IC50 [3]: 1070 nM
GI50 (A549): 200 nM
GI50 (MCF7): 250 nM
GI50 (cells [12]): 400 nM

SMILES: Cn1c(=O)c(S(=O)(=O)c2ccc(F)cc2)cc2cnc(Nc3cccc4[nH]ccc34)nc21
IC50 (K562): 750 nM
IC50 (cells [2]): 750 nM
IC50 [3]: 6080 nM

SMILES: Cn1c(=O)c(S(=O)(=O)c2ccccc2)cc2cnc(Nc3ccc4[nH]ccc4c3)nc21
IC50 (K562): 1000 nM
IC50 (cells [2]): 5000 nM
IC50 [3]: 1230 nM

SMILES: Cn1c(=O)c(S(=O)(=O)c2ccc(F)cc2F)cc2cnc(Nc3ccc4[nH]ccc4c3)nc21
Activity (Mus musculus): Non-toxic
IC50 [14]: > 5000 nM
IC50 [15]: > 5000 nM
IC50 [16]: 630 nM
IC50 [17]: 1830 nM
IC50 [18]: 374 nM
IC50 [19]: > 5000 nM
IC50 [20]: > 5000 nM
IC50 [21]: > 5000 nM
inhibition (Tubulin (Bos taurus) [9]): inactive
IC50 (Ephrin type-A receptor 6): > 5000 nM
Activity (U2OS [11]): Dose-dependent effect
IC50 [22]: > 10000 nM
IC50 [23]: > 5000 nM
ΔTm [1]: 4.1 °C
IC50 [24]: 4420 nM
IC50 [3]: 310 nM
IC50 [25]: > 5000 nM
IC50 [26]: > 5000 nM
ΔTm [27]: 0.2 °C
IC50 [28]: > 10000 nM
IC50 [29]: > 5000 nM

SMILES: Cn1c(=O)c(S(=O)(=O)c2ccc(O)cc2)cc2cnc(Nc3ccc4[nH]ccc4c3)nc21
GI50 (cells [4]): 200 nM
GI50 (cells [5]): 250 nM
GI50 (HeLa): 750 nM
GI50 (cells [6]): 100 nM
GI50 (U2OS [7]): 350 nM
GI50 (Raji): 500 nM
GI50 (cells [8]): 250 nM
GI50 (NCI-H1975): 750 nM
IC50 (K562): 100 nM
inhibition (Tubulin (Bos taurus) [9]): Active
GI50 (cells [10]): 750 nM
IC50 (cells [2]): 250 nM
GI50 (SK-MEL-28): 500 nM
IC50 [3]: 470 nM
GI50 (A549): 750 nM
GI50 (MCF7): 500 nM
GI50 (cells [12]): 1000 nM

SMILES: Cn1c(=O)c(S(=O)(=O)c2ccc(F)cc2F)cc2cnc(Nc3ccc4[nH]ncc4c3)nc21
IC50 (K562): 50000 nM
IC50 (cells [2]): 30000 nM

SMILES: O=c1[nH]c2nc(Nc3ccc4[nH]ccc4c3)ncc2cc1S(=O)(=O)c1ccc(F)cc1F
IC50 (K562): 15000 nM
IC50 (cells [2]): 15000 nM

SMILES: Cn1c(=O)c(S(=O)(=O)Cc2ccc(F)cc2F)cc2cnc(Nc3ccc4[nH]ccc4c3)nc21
IC50 (K562): 1000 nM
IC50 (cells [2]): 1000 nM

SMILES: Cn1c(=O)c(S(=O)(=O)c2ccc(F)cc2[N+](=O)[O-])cc2cnc(Nc3ccc4[nH]ccc4c3)nc21
IC50 (K562): 900 nM
IC50 (cells [2]): 1500 nM

SMILES: CCCn1c(=O)c(S(=O)(=O)c2ccc(F)cc2F)cc2cnc(Nc3ccc4[nH]ccc4c3)nc21
IC50 (K562): 1000 nM
IC50 (cells [2]): 1000 nM

SMILES: Cn1c(=O)c(S(=O)(=O)Nc2ccc(F)cc2)cc2cnc(Nc3ccc4[nH]ccc4c3)nc21
IC50 (K562): 5000 nM
IC50 (cells [2]): 5000 nM

SMILES: Cn1c(=O)c(S(=O)(=O)c2ccc(Br)cc2)cc2cnc(Nc3ccc4[nH]ccc4c3)nc21
IC50 (K562): 5000 nM
IC50 (cells [2]): 5000 nM

SMILES: Cn1c(=O)c(S(=O)(=O)c2ccc(F)cc2F)cc2cnc(Nc3ccc4cccc(O)c4n3)nc21
IC50 (K562): 5000 nM
IC50 (cells [2]): 5000 nM
